Experiments:
MCF7 = experiment: In vitro inhibitory concentration against MCF-7(breast) cell line with ATP concentration at 1/2Km; format: functional, cell-based; conditions: Homo sapiens
COLO 205 = experiment: In vitro inhibitory concentration against COLO 205 (colon) cell line with ATP concentration at 1/2Km; format: functional, cell-based; conditions: Homo sapiens
[1] = Steady-state volume of distribution in monkey when administered intravenously at 2 mg/kg; format: ADME, organism-based; design: dose 2 mg/kg, route intravenous; conditions: cercopithecidae, in vivo, iv, read-out: Vss
[2] = Bioavailability in mouse administered perorally at 20 mg/kg; format: ADME, organism-based; conditions: in vivo, po
[3] = Maximum concentration in rat administered orally at 50 mg/kg; format: ADME, organism-based; design: dose 50 mg/kg, route oral; conditions: in vivo, po
[4] = Bioavailability in dog at 5 mg/kg oral dose; format: ADME, organism-based, Canis lupus familiaris; conditions: in vivo
[5] = Bioavailability in rat administered perorally at 50 mg/kg; format: ADME, organism-based; conditions: in vivo, po
[6] = Bioavailability in monkey at 5 mg/kg oral dose; format: ADME, organism-based; conditions: cercopithecidae, in vivo
[7] = In vitro inhibitory concentration against MDA PCa-2b (prostate) cell line with ATP concentration at 1/2Km; format: functional, Homo sapiens
[8] = Total clearance in mouse when administered intravenously at 4 mg/kg; format: ADME, organism-based; design: dose 4 mg/kg, route intravenous; conditions: in vivo, iv, read-out: CLtot
[9] = Maximum concentration in mouse administered orally at 20 mg/kg; format: ADME, organism-based; design: dose 20 mg/kg, route oral; conditions: in vivo, po
[10] = Maximum concentration in dog administered orally at 5 mg/kg; format: ADME, organism-based, Canis lupus familiaris; design: dose 5 mg/kg, route oral; conditions: in vivo, po
[11] = In vitro inhibitory concentration against Geo (colon) cell line with ATP concentration at 1/2Km; format: functional, Homo sapiens
[12] = Steady-state volume of distribution in dog when administered intravenously at 2 mg/kg; format: ADME, organism-based, Canis lupus familiaris; design: dose 2 mg/kg, route intravenous; conditions: in vivo, iv, read-out: Vss
[13] = Steady-state volume of distribution in rat when administered intravenously at 4 mg/kg; format: ADME, organism-based; design: dose 4 mg/kg, route intravenous; conditions: in vivo, iv, read-out: Vss
[14] = target: Dual specificity mitogen-activated protein kinase kinase 1 (Homo sapiens, UniProt Q02750); experiment: In vitro inhibitory concentration against MEK with ATP concentration at 1/2Km
Dual specificity mitogen-activated protein kinase kinase 1, sequence (Q02750 whole entry): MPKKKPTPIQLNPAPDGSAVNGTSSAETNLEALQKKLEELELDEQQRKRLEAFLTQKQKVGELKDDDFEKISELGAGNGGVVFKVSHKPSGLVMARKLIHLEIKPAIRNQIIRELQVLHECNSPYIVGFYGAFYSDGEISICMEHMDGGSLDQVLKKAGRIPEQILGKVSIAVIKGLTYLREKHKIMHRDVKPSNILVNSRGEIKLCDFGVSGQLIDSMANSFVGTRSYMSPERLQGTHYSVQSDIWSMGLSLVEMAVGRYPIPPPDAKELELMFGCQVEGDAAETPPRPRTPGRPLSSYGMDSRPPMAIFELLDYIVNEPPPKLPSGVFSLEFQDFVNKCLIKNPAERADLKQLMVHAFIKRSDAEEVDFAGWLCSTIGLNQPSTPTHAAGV
In short: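 Cell-free kinase inhibition assay. ATP was set at ½ Km, determined separately for each kinase, and the IC50 was derived under that condition.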

RD = experiment: In vitro inhibitory concentration against RD1 (rhabdomyosarcoma) cell line with ATP concentration at 1/2Km; format: functional, cell-based; conditions: Homo sapiens
[15] = Steady-state volume of distribution in mouse when administered intravenously at 4 mg/kg; format: ADME, organism-based; design: dose 4 mg/kg, route intravenous; conditions: in vivo, iv, read-out: Vss
[16] = Total clearance in rat when administered intravenously at 4 mg/kg; format: ADME, organism-based; design: dose 4 mg/kg, route intravenous; conditions: in vivo, iv, read-out: CLtot
[17] = Total clearance in dog when administered intravenously at 2 mg/kg; format: ADME, organism-based, Canis lupus familiaris; design: dose 2 mg/kg, route intravenous; conditions: in vivo, iv, read-out: CLtot
[18] = Maximum concentration in monkey administered orally at 5 mg/kg; format: ADME, organism-based; design: dose 5 mg/kg, route oral; conditions: cercopithecidae, in vivo, po
[19] = Total clearance in monkey at 2 mg/kg intravenous dose; format: ADME, organism-based; design: dose 2 mg/kg, route intravenous; conditions: cercopithecidae, in vivo, read-out: CLtot
Cytochrome P450 2C19 = Cytochrome P450 2C19 (Homo sapiens, UniProt P33261); experiment: Concentration required to inhibit cytochrome P450 isozyme CYP2C19 in vitro by 50%; format: ADME
Cytochrome P450 2C19, sequence (P33261 whole entry): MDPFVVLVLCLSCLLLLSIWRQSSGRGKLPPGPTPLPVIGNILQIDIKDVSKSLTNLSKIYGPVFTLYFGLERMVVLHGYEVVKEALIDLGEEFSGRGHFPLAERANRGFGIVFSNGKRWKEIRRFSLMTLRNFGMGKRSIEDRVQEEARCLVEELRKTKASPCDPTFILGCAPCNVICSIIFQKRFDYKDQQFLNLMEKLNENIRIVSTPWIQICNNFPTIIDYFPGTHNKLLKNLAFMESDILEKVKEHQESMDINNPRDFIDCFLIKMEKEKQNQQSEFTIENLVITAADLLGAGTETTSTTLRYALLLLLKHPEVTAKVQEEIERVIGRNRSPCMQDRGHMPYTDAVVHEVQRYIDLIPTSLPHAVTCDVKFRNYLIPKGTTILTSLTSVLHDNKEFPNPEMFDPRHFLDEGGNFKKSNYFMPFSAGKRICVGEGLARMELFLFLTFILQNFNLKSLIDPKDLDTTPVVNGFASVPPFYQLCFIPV

Cytochrome P450 3A4 [20] = target: T1, Cytochrome P450 3A4 (Homo sapiens, UniProt P08684); experiment: Concentration required to inhibit cytochrome P450 isozyme CYP3A4-BzRes in vitro by 50%; format: ADME
T1 sequence (P08684 whole entry): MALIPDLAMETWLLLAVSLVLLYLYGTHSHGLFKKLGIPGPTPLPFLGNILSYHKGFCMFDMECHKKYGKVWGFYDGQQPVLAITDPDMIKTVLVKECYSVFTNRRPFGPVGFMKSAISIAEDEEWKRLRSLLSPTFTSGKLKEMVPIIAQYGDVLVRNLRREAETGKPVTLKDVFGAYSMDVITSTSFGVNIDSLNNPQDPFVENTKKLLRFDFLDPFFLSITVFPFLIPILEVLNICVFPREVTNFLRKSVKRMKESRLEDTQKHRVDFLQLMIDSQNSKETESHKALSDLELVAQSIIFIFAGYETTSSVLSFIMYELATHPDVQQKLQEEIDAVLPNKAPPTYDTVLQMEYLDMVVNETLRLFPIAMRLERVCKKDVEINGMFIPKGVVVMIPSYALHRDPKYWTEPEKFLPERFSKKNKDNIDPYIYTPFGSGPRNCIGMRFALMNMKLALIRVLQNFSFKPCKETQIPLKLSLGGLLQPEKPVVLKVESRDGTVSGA

Cytochrome P450 1A2 = target: T2, Cytochrome P450 1A2 (Homo sapiens, UniProt P05177); experiment: Concentration required to inhibit Cytochrome P450 1A2 in vitro by 50%; format: ADME
T2 sequence (P05177 whole entry): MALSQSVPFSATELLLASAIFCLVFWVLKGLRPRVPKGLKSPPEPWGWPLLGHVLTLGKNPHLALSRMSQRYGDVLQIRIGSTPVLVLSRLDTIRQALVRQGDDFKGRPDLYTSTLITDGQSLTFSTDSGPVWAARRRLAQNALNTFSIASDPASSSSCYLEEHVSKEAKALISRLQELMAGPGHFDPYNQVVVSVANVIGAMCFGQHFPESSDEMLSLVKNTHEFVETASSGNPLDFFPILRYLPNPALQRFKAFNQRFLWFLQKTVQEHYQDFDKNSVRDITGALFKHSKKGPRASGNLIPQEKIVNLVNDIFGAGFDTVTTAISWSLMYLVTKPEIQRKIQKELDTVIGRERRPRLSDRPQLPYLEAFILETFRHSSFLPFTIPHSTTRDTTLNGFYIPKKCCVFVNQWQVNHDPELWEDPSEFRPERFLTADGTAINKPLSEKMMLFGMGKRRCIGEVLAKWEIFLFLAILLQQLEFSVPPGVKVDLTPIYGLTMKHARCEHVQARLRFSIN

Cytochrome P450 2C9 = Cytochrome P450 2C9 (Homo sapiens, UniProt P11712); experiment: Concentration required to inhibit Cytochrome P450 2C9 in vitro by 50%
Cytochrome P450 2C9, sequence (P11712 whole entry): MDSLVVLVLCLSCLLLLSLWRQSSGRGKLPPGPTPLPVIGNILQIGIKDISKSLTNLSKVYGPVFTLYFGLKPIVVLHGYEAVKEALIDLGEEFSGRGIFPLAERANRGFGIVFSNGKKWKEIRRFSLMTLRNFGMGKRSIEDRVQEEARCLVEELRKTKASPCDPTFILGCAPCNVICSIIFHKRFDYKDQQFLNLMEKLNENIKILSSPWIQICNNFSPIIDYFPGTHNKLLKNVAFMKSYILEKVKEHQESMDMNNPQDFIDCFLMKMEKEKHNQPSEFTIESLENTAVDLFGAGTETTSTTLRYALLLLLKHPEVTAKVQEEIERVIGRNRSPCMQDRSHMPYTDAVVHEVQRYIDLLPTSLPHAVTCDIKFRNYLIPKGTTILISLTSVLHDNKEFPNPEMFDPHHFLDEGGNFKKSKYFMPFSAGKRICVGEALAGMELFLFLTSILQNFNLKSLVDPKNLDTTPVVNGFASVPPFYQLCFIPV

Cytochrome P450 3A4 [21] = target: T1, Cytochrome P450 3A4; experiment: Concentration required to inhibit cytochrome P450 isozyme CYP3A4-BFC in vitro by 50%; format: ADME

For `Cc1cc(N2CCOCC2)cc2[nH]c(-c3c(NC[C@@H](O)c4cccc(Cl)c4)cc[nH]c3=O)nc12`, the IC50 (MCF7) was 460 nM, the IC50 (COLO 205) was 212 nM and the Vd [1] was 1.4 L/kg. For the same molecule, the bioavailability [2] was 50%, the Cmax [3] was 69 µM and the bioavailability [4] was 70%. The bioavailability [5] was > 100%, the bioavailability [6] was 32% and the IC50 [7] was 194 nM. It also gave a clearance [8] of 37.8 mL/min/kg, a Cmax [9] of 3.8 µM and a Cmax [10] of 4.1 µM. For the same molecule, the IC50 [11] was 320 nM, the Vd [12] was 1.3 L/kg and the Vd [13] was 0.8 L/kg. It also gave an IC50 [14] of 182 nM, an IC50 (RD) of 202 nM and a Vd [15] of 1.9 L/kg. The clearance [16] was 5.8 mL/min/kg, the clearance [17] was 4.1 mL/min/kg and the Cmax [18] was 1.3 µM. It also gave a clearance [19] of 16.5 mL/min/kg.
For `Cc1cc(-n2ccnc2)cc2[nH]c(-c3c(NCC(O)c4cccc(Cl)c4)cc[nH]c3=O)nc12` (configuration not stated), the IC50 (Cytochrome P450 2C19) was 26 nM, the IC50 (Cytochrome P450 3A4 [20]) was < 18 nM and the IC50 (Cytochrome P450 1A2) was < 18 nM. The IC50 (Cytochrome P450 2C9) was < 18 nM and the IC50 (Cytochrome P450 3A4 [21]) was < 18 nM.

Reference: ChEMBL document CHEMBL1143653, “Discovery of a (1H-benzoimidazol-2-yl)-1H-pyridin-2-one (BMS-536924) inhibitor of insulin-like growth factor I receptor kinase with in vivo antitumor activity” (J Med Chem, 2005)
